Tests used:
[1] = target: Hepatocyte growth factor receptor (Homo sapiens) (UniProt P08581); experiment: Inhibition of MET at 10 uM
[2] = system: SF-268; experiment: Antiproliferative activity against human SF268 cells at 100 uM after 48 hrs relative to control; format: functional; conditions: SF-268, 48 h
How it was run: (§1)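 NCI three-cell-line prescreen (MCF7 breast, NCI-H460 non-small cell lung, SF-268 CNS). Cells inoculated and preincubated in microtiter plates, then exposed to test agent at 10^-4 M for 48 h. Alamar blue end-point read-out. Growth of treated cells expressed as percent of untreated control cells.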

[3] = target: Insulin-like growth factor 1 receptor (Homo sapiens) (UniProt P08069); experiment: Inhibition of IGF1R at 10 uM
[4] = target: Vascular endothelial growth factor receptor 3 (Homo sapiens, UniProt P35916); experiment: Inhibition of VEGFR3 at 10 uM
Chain of Vascular endothelial growth factor receptor 3 (P35916 whole entry): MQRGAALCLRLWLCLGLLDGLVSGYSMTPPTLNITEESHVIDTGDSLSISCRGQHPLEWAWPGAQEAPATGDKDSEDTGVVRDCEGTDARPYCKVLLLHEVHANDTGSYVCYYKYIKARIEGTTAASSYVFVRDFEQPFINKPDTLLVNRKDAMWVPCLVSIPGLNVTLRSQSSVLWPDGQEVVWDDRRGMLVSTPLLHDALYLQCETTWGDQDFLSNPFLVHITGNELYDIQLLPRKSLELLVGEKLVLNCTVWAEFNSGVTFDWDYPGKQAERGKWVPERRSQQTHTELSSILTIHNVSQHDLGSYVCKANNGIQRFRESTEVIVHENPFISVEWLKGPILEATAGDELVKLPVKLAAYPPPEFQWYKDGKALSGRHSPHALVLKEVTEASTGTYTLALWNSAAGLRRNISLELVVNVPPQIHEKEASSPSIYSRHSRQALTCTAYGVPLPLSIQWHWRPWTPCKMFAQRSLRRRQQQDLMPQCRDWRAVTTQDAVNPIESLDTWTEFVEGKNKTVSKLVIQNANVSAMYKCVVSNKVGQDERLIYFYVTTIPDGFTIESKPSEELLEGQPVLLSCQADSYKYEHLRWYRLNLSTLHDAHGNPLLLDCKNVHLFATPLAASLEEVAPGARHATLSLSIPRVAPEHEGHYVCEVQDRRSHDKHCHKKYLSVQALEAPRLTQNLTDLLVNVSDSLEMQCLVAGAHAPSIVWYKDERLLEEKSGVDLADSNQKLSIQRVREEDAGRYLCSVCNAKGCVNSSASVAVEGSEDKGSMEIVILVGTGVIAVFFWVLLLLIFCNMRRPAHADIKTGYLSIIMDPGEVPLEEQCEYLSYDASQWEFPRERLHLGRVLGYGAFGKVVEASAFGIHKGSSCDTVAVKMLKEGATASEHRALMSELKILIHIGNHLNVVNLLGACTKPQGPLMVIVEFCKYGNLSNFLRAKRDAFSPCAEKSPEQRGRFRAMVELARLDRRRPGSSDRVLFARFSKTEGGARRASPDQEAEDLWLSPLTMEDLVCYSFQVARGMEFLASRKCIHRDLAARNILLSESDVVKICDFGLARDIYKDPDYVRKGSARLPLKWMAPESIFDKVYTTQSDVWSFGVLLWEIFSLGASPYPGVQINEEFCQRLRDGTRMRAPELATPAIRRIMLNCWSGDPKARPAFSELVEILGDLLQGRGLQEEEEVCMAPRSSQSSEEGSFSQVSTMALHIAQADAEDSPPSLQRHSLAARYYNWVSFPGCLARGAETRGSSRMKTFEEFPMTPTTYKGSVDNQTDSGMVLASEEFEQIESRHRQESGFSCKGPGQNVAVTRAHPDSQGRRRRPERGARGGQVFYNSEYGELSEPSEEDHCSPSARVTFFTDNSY

[5] = target: Platelet-derived growth factor receptor beta (Homo sapiens) (UniProt P09619); experiment: Inhibition of PDGFRbeta at 10 uM
Chain of Platelet-derived growth factor receptor beta (Homo sapiens) (P09619 whole entry): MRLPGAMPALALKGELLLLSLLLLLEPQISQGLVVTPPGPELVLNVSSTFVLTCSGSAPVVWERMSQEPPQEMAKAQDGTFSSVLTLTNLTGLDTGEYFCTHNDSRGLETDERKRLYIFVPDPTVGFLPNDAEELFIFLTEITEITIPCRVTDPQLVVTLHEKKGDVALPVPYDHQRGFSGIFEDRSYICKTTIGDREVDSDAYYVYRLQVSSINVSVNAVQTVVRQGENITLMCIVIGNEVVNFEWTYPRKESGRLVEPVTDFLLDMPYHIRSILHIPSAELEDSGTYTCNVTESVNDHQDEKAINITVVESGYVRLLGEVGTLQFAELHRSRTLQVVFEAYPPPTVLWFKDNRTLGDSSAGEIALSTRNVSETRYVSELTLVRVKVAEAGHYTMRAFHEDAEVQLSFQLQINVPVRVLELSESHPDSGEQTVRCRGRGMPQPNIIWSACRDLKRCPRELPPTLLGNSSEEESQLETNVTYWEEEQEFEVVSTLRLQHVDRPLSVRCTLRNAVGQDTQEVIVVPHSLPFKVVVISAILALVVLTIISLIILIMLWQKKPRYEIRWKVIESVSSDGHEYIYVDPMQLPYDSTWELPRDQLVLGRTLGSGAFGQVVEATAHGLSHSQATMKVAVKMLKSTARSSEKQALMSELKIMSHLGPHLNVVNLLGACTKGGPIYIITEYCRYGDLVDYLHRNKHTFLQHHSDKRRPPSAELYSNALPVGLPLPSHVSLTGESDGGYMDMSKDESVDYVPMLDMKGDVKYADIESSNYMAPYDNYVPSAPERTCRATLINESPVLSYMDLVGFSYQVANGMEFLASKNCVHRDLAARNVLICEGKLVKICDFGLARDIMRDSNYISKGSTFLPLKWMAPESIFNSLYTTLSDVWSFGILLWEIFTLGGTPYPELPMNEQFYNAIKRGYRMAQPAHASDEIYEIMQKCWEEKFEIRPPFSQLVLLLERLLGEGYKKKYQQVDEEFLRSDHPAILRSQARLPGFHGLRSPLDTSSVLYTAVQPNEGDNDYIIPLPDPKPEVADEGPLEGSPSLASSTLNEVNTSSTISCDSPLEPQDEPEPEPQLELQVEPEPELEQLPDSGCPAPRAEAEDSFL

[6] = target: Vascular endothelial growth factor receptor 2 (Homo sapiens) (UniProt P35968); experiment: Inhibition of VEGFR2 at 10 uM
[7] = target: T1, NUAK family SNF1-like kinase 1 (Homo sapiens) (UniProt O60285); experiment: Inhibition of ARK5 at 10 uM
T1 sequence (whole entry): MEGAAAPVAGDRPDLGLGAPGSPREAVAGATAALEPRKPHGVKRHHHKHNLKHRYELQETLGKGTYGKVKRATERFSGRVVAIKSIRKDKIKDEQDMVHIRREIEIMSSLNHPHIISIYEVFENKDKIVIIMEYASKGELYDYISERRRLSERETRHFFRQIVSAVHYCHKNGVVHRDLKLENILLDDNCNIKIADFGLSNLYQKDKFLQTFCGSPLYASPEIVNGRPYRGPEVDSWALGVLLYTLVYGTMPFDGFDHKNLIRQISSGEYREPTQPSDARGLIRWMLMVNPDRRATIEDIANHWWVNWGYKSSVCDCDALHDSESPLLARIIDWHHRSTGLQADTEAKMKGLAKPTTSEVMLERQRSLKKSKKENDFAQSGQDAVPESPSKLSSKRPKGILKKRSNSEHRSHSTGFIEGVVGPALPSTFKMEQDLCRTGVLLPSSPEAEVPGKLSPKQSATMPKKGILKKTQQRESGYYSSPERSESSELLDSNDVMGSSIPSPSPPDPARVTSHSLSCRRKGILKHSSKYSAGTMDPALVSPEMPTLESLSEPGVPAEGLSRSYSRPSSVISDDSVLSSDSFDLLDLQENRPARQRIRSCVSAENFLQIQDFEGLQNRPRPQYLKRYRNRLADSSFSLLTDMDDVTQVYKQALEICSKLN

[8] = target: T2, Serine/threonine-protein kinase PLK4 (Homo sapiens) (UniProt O00444); experiment: Inhibition of SAK at 10 uM
T2 sequence (whole entry): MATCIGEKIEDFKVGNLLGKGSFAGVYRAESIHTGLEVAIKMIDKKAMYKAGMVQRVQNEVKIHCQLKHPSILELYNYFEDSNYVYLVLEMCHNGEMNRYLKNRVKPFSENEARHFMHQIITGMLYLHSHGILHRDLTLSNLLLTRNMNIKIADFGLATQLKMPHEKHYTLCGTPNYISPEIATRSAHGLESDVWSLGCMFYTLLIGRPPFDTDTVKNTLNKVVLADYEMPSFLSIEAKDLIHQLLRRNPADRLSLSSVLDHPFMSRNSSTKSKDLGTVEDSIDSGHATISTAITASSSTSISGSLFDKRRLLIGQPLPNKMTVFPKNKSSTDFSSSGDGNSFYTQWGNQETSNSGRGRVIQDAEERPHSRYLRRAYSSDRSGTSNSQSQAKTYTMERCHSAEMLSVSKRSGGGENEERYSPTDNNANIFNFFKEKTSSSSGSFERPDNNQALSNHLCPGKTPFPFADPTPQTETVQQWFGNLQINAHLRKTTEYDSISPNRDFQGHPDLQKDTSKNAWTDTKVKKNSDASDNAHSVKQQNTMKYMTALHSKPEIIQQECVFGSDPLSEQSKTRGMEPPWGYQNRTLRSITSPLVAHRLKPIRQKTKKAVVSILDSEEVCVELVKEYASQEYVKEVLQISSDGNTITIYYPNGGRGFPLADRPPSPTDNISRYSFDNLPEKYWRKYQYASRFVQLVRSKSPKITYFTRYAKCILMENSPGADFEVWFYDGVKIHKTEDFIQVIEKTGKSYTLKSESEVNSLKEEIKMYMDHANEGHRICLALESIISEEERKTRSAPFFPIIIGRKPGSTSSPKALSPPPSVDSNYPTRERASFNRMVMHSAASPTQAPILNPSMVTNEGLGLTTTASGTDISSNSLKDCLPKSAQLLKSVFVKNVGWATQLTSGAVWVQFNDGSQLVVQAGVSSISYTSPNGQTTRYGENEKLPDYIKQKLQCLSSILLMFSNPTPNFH

[9] = target: T3, Aurora kinase A (Homo sapiens) (UniProt O14965); experiment: Inhibition of aurora A at 10 uM
T3 sequence (whole entry): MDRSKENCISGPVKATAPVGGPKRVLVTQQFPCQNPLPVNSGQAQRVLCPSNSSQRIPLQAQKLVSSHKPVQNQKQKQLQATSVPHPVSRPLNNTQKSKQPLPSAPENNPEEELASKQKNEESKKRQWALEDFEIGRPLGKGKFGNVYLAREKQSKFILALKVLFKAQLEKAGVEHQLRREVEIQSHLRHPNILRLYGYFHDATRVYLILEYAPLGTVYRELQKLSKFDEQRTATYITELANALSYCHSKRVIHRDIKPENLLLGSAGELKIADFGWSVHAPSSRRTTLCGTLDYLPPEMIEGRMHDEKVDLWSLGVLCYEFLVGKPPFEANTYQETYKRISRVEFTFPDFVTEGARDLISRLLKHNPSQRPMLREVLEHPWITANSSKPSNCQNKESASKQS

[10] = target: Receptor tyrosine-protein kinase erbB-2 (Homo sapiens) (UniProt P04626); experiment: Inhibition of ERBB2 at 10 uM
[11] = target: 3-phosphoinositide-dependent protein kinase 1 (Homo sapiens) (UniProt O15530); experiment: Inhibition of PDK1 at 10 uM
Chain of 3-phosphoinositide-dependent protein kinase 1 (Homo sapiens) (O15530 whole entry, looked up): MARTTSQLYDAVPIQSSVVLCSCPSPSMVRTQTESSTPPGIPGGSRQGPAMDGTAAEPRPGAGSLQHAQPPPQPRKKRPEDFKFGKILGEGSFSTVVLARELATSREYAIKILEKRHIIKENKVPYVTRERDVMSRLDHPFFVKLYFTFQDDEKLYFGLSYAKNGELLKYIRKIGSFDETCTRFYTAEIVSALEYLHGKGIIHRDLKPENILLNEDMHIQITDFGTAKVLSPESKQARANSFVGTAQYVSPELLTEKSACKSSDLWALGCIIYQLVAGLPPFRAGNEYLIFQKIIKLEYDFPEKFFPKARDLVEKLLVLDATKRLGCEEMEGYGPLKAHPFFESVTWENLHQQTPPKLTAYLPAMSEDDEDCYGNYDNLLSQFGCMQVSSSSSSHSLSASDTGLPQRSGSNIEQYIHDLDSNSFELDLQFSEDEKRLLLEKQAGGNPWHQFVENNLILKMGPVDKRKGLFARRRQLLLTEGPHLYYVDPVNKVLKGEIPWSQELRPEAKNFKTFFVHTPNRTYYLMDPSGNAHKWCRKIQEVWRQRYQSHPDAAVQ

[12] = system: NCI-H460; experiment: Antiproliferative activity against human NCI-H460 cells at 100 uM after 48 hrs relative to control; format: functional; conditions: NCI-H460, 48 h; how it was run: as §1
[13] = target: Serine/threonine-protein kinase PLK1 (Homo sapiens) (UniProt P53350); experiment: Inhibition of PLK1 at 10 uM
Chain of Serine/threonine-protein kinase PLK1 (Homo sapiens) (P53350 whole entry): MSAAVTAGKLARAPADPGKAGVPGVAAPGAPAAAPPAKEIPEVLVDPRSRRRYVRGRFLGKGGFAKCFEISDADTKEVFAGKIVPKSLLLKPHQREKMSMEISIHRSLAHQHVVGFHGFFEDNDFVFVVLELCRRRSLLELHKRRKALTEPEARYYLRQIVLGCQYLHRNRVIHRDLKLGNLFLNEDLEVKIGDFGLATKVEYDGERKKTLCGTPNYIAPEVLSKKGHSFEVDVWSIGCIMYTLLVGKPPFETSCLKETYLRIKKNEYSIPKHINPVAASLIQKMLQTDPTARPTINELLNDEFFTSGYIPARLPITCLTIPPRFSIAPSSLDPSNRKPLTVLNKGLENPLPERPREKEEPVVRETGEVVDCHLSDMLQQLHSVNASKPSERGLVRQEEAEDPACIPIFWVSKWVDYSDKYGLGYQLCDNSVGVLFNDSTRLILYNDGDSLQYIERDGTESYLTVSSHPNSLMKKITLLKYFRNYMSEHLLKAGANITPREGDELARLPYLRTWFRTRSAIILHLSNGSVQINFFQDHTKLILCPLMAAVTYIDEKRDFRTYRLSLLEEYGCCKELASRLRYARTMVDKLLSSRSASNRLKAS

[14] = system: MCF7; experiment: Antiproliferative activity against human MCF7 cells at 100 uM after 48 hrs relative to control; format: functional; conditions: MCF7, 48 h; how it was run: as §1
[15] = species: Homo sapiens; experiment: Inhibition of CK2-alpha1 at 10 uM
[16] = target: Angiopoietin-1 receptor (Homo sapiens) (UniProt Q02763); experiment: Inhibition of TIE2 at 10 uM
Chain of Angiopoietin-1 receptor (Homo sapiens) (Q02763 whole entry): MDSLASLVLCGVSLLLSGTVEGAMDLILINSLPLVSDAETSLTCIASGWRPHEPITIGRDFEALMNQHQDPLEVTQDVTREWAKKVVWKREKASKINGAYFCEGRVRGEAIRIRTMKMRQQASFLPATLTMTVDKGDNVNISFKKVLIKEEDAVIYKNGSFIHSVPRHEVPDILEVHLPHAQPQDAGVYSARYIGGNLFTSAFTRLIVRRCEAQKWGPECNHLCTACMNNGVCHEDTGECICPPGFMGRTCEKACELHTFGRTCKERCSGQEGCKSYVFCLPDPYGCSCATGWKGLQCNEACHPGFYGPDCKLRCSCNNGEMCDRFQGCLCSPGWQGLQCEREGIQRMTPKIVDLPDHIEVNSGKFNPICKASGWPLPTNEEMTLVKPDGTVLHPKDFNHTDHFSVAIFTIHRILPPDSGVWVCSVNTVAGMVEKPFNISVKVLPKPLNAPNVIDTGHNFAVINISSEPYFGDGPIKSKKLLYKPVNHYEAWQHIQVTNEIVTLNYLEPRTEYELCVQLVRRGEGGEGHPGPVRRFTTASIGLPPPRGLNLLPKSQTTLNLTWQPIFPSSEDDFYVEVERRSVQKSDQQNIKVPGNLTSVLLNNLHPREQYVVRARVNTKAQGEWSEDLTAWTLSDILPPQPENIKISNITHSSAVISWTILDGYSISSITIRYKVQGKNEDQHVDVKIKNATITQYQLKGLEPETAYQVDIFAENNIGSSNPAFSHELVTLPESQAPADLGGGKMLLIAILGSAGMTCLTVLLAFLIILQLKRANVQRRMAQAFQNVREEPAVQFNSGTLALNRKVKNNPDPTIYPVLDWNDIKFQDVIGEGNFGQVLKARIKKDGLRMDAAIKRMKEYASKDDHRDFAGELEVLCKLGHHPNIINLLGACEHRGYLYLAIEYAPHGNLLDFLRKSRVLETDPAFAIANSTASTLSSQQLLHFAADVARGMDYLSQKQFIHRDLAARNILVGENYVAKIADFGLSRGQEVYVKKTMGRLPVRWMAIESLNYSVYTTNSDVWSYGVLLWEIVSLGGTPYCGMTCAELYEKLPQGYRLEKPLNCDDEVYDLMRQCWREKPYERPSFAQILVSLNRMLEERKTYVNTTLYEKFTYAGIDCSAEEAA

[17] = target: Aurora kinase B (Homo sapiens) (UniProt Q96GD4); experiment: Inhibition of aurora B at 10 uM
Chain of Aurora kinase B (Homo sapiens) (Q96GD4 whole entry): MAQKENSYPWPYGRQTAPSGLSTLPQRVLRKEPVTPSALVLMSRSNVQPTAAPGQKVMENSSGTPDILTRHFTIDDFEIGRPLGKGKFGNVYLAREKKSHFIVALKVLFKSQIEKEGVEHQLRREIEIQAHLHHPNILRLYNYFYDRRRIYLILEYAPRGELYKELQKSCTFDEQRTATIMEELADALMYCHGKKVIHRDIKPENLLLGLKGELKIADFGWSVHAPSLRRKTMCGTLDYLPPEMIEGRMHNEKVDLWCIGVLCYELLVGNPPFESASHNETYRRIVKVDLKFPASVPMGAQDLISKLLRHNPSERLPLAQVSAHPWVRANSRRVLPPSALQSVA

SMILES | inhibition [1] [%] | inhibition [3] [%] | inhibition [4] [%] | inhibition [5] [%] | inhibition [6] [%] | inhibition [7] [%] | inhibition [8] [%] | inhibition [9] [%] | inhibition [10] [%] | inhibition [11] [%] | inhibition [13] [%] | inhibition [15] [%] | inhibition [16] [%] | inhibition [17] [%] | growth, % of control at 100 µM [2] [%] | growth, % of control at 100 µM [12] [%] | growth, % of control at 100 µM [14] [%]
O=C1Cc2cnn(-c3cc(Cl)cc(Cl)c3)c2-c2ccccc2N1 | < 40 | < 40 | < 40 | < 40 | < 40 | < 40 | < 40 | < 40 | < 40 | < 40 | < 40 | < 40 | < 40 | < 40 | 62 | 21 | 40
O=C1Cc2cnn(-c3ccc([N+](=O)[O-])cc3)c2-c2ccccc2N1 | < 40 | < 40 | < 40 | < 40 | < 40 | < 40 | < 40 | < 40 | < 40 | < 40 | < 40 | < 40 | < 40 | < 40 | 62 | 62 | 55
O=C1Cc2cnn(-c3cccc(Cl)c3)c2-c2ccccc2N1 | < 40 | < 40 | < 40 | < 40 | < 40 | < 40 | < 40 | < 40 | < 40 | < 40 | < 40 | < 40 | < 40 | < 40 | 101 | 39 | 64
O=C1Cc2cnn(-c3ccc(F)cc3F)c2-c2ccccc2N1 | < 40 | < 40 | < 40 | < 40 | < 40 | < 40 | < 40 | < 40 | < 40 | < 40 | < 40 | < 40 | < 40 | < 40 | 98 | 41 | 61
O=C1Cc2cnn(-c3ccccc3F)c2-c2ccccc2N1 | < 40 | < 40 | < 40 | < 40 | < 40 | < 40 | < 40 | < 40 | < 40 | < 40 | < 40 | < 40 | < 40 | < 40 | 98 | 49 | 66
O=C1Cc2cnn(-c3ccccc3Cl)c2-c2ccccc2N1 | < 40 | < 40 | < 40 | < 40 | < 40 | < 40 | < 40 | < 40 | < 40 | < 40 | < 40 | < 40 | < 40 | < 40 | 71 | 53 | 66

Further lines, with some results ahead:

inhibition [1] [%] | inhibition [3] [%] | inhibition [4] [%] | inhibition [5] [%] | inhibition [6] [%] | inhibition [7] [%] | inhibition [8] [%] | inhibition [9] [%] | inhibition [10] [%] | inhibition [11] [%] | inhibition [13] [%] | inhibition [15] [%] | inhibition [16] [%] | inhibition [17] [%] | SMILES | growth, % of control at 100 µM [2] [%] | growth, % of control at 100 µM [12] [%] | growth, % of control at 100 µM [14] [%]
< 40 | < 40 | < 40 | < 40 | < 40 | < 40 | < 40 | < 40 | < 40 | < 40 | < 40 | < 40 | < 40 | < 40 | O=C1Cc2cnn(-c3ccc(Cl)cc3)c2-c2ccccc2N1 | 80 | 41 | 54
< 40 | < 40 | < 40 | < 40 | < 40 | < 40 | < 40 | < 40 | < 40 | < 40 | < 40 | < 40 | < 40 | < 40 | COc1ccc(-n2ncc3c2-c2ccccc2NC(=O)C3)cc1 | 88 | 26 | 60
< 40 | < 40 | < 40 | < 40 | < 40 | < 40 | < 40 | < 40 | < 40 | < 40 | < 40 | < 40 | < 40 | < 40 | O=C1Cc2cnn(-c3ccc(C(F)(F)F)cc3)c2-c2ccccc2N1 | – | 28 | 52
< 40 | < 40 | – | < 40 | < 40 | < 40 | < 40 | < 40 | < 40 | < 40 | < 40 | < 40 | < 40 | < 40 | CC(C)(C)c1ccc(-n2ncc3c2-c2ccccc2NC(=O)C3)cc1 | – | 11 | 130

From ChEMBL document CHEMBL1139946, “1-Aryl-4,6-dihydropyrazolo[4,3-d][1]benzazepin-5(1H)-ones: a new class of antiproliferative agents with selectivity for human leukemia and breast cancer cell lines” (Eur J Med Chem, 2007)
